We go through 8 compounds from ChEMBL document CHEMBL3352584, “Novel DNA gyrase inhibiting spiropyrimidinetriones with a benzisoxazole scaffold: SAR and in vivo characterization” (J Med Chem, 2014).

Values after ≈ are worked out from the molar mass of the structure shown. A value given as a limit tells only on which side of the number the result lay.

In one series the test system is Streptococcus pyogenes. Briefly: Antimicrobial activity against Streptococcus pyogenes by broth microdilution method. In kind it is functional. A digest of the protocol:
(§1)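 Broth microdilution following CLSI guidelines. Values under 12.5 μM are averages of three or more replicates.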
A general note: In broth dilution the organism is exposed to a series of concentrations in liquid medium.

The subject of series [1] is Staphylococcus aureus. Briefly: Antimicrobial activity against methicillin-sensitive Staphylococcus aureus by broth microdilution method. The class given is functional. A digest of the protocol:
as §1

The test system of series [2] is Escherichia coli. Briefly: Antimicrobial activity against tolC-deficient Escherichia coli by broth microdilution method. In kind it is functional. The method in brief:
as §1

A further series relates to Streptococcus pneumoniae. Briefly: Antimicrobial activity against Streptococcus pneumoniae by broth microdilution method. In kind it is functional. A digest of the protocol: as §1
In series [3] the test system is Escherichia coli. The experiment in a line: Antimicrobial activity against Escherichia coli by broth microdilution method. In kind it is functional. A digest of the protocol:
as §1

A short description of series [4]: Solubility of the compound. In kind it is physicochemical.
Series [5] concerns Staphylococcus aureus. The experiment in a line: Antimicrobial activity against methicillin-resistant and quinolone-resistant Staphylococcus aureus by broth microdilution method. The class given is functional. The method in brief: as §1
For another series, the system named is Haemophilus influenzae. Briefly: Antimicrobial activity against Haemophilus influenzae by broth microdilution method. In kind it is functional. The method in brief: as §1
Series [6] can be described thus: Fraction unbound in human plasma at 10 uM after 16 hrs by LC-MS/MS analysis. In kind it is ADME, cell-free. A digest of the protocol: (§2)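 Compound at 10 μM in human, rat or mouse plasma, equilibrium dialysis against buffer at 37 °C for 16 h. Buffer and plasma concentrations measured by LC-MS/MS, and the free fraction taken from their ratio.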
The next series deals with DNA gyrase (Escherichia coli, UniProt P0AES4+P0AES6). Briefly: Inhibition of Escherichia coli DNA gyrase using fluorescence-tagged DNA by fluorescenct polarization assay. In kind it is protein-complex assay. A digest of the protocol: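 E. coli DNA gyrase supercoiling assay. The read-out was differential binding of a fluorescence-tagged DNA to relaxed versus supercoiled DNA, giving IC50.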

A short description of series [7]: Bioavailability in rat at 3 mg/kg, iv or at 10 mg/kg, po by LC-MS/MS method. In kind it is ADME, organism-based. The following applies: in vivo. The method in brief:
(§3)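 Male mice (CD-1) or male Wistar Hannover rats, three per experiment, given a 15 min iv infusion at 3 mg/kg or oral dosing at 10 mg/kg. Vehicle was DMA:TEG:saline 40/40/20 for mice and meglumine/cyclodextrin for rats. Serial jugular blood was taken over 0–24 h, plasma analysed by LC-MS/MS, and a noncompartmental analysis used. Mean values are given.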

A short description of series [8]: Bioavailability in mouse at 3 mg/kg, iv or at 10 mg/kg, po by LC-MS/MS method. The class given is ADME, organism-based. The following applies: in vivo. A digest of the protocol:
as §3

The nature of series [9]: Fraction unbound in mouse plasma at 10 uM after 16 hrs by LC-MS/MS analysis. In kind it is ADME, cell-free. A digest of the protocol: as §2
A short description of series [10]: Clearance in mouse at 3 mg/kg, iv or at 10 mg/kg, po by LC-MS/MS method. In kind it is ADME, organism-based. The conditions noted are these: in vivo. The method in brief:
as §3

Series [11] is described as follows: Clearance in rat at 3 mg/kg, iv or at 10 mg/kg, po by LC-MS/MS method. The class given is ADME, organism-based. The conditions noted are these: in vivo. A digest of the protocol:
as §3

In series [12] the test system is Staphylococcus aureus. The experiment in a line: Antimicrobial activity against methicillin-sensitive Staphylococcus aureus by broth microdilution method in presence of 50% human serum. In kind it is functional. The method in brief:
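CLSI broth microdilution against methicillin-sensitive S. aureus, run with 50% human serum added to the medium to reflect plasma protein binding. Values under 12.5 μM are averages of three or more replicates.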

Series [13] in a line: Fraction unbound in rat plasma at 10 uM after 16 hrs by LC-MS/MS analysis. The class given is ADME, cell-free. The method in brief: as §2

For `CC1CN2c3c(cc4c(C5CC5)noc4c3F)CC3(C(=O)NC(=O)NC3=O)C2C(C)O1` (racemic), the MIC was 6.2 µM (≈ 2.66 µg/mL) in the series with Streptococcus pyogenes; 1.6 µM (≈ 0.685 µg/mL) in the series on Staphylococcus aureus [1]; at most 0.2 µM in the series on Escherichia coli [2]; 25 µM (≈ 10.7 µg/mL) with Streptococcus pneumoniae; 100 µM (≈ 42.8 µg/mL) in the series with Escherichia coli [3]; 12 µM (≈ 5.14 µg/mL) against Staphylococcus aureus [5]. The MIC in the series with Haemophilus influenzae was 3.1 µM (≈ 1.33 µg/mL). Further, the solubility (usually the dissolved amount per volume that the medium holds) in [4] was 29 µM (≈ 12.4 µg/mL). In addition, the fraction unbound – broadly, the share of the substance not bound to proteins or other matrix – at 16 h, 10 µM in series [6] was found to be 0.052. It took 340 nM to reach half-maximal inhibition at DNA gyrase (IC50).
For the compound `Cc1noc2c(F)c3c(cc12)CC1(C(=O)NC(=O)NC1=O)[C@H]1[C@H](C)O[C@@H](C)CN31`, the MIC in the series with Streptococcus pyogenes was over 200 µM; against Staphylococcus aureus [1], over 200 µM; against Escherichia coli [2], 12 µM (≈ 4.83 µg/mL); against Streptococcus pneumoniae, over 200 µM; with Escherichia coli [3], over 200 µM; in the series on Staphylococcus aureus [5] it was over 200 µM. For the same compound, the MIC against Haemophilus influenzae stood at 200 µM (≈ 80.5 µg/mL). This compound also displayed a solubility in [4] of 340 µM (≈ 137 µg/mL). Also, in series [6], the fraction unbound at 16 h, 10 µM stood at 0.051. In addition, the IC50 – broadly, the midpoint of a concentration-inhibition curve – against DNA gyrase is 26000 nM.
For the compound `C[C@@H]1CN2c3c(cc4c(C(F)(F)F)noc4c3F)CC3(C(=O)NC(=O)NC3=O)[C@H]2[C@H](C)O1`, the MIC against Streptococcus pyogenes is 3.1 µM (≈ 1.41 µg/mL); with Staphylococcus aureus [1], 0.78 µM (≈ 0.356 µg/mL); against Escherichia coli [2] it was at most 0.2 µM; with Streptococcus pneumoniae, 12 µM (≈ 5.48 µg/mL); in the series with Escherichia coli [3], 25 µM (≈ 11.4 µg/mL); against Staphylococcus aureus [5], 1.6 µM (≈ 0.73 µg/mL). For the same compound, the MIC against Haemophilus influenzae was 1.6 µM (≈ 0.73 µg/mL); with Staphylococcus aureus [12], 100 µM. Also, the results for the bioavailability in [7] and in series [8] were 60% and 63%, respectively. In addition, the values for the fraction unbound at 16 h, 10 µM in [9], in [6] and in series [13] were 0.078, under 0.01 and 0.078, respectively. The amount in solution in [4] (solubility) came to 53 µM (≈ 24.2 µg/mL). Besides, the clearance was found to be 46 mL/min/kg in series [10] and 2.3 mL/min/kg in [11]. On DNA gyrase, this compound returned an IC50 of 610 nM.
Take `Cc1noc2c(Cl)c3c(cc12)CC1(C(=O)NC(=O)NC1=O)C1C(C)OC(C)CN31` (racemic): the MIC was 25 µM (≈ 10.5 µg/mL) against Streptococcus pyogenes; 6.2 µM (≈ 2.6 µg/mL) with Staphylococcus aureus [1]; at most 0.2 µM with Escherichia coli [2]; 50 µM (≈ 20.9 µg/mL) with Streptococcus pneumoniae; 200 µM (≈ 83.8 µg/mL) against Escherichia coli [3]; 12 µM (≈ 5.03 µg/mL) in the series on Staphylococcus aureus [5]. For the same compound, the MIC with Haemophilus influenzae is 3.1 µM (≈ 1.3 µg/mL); with Staphylococcus aureus [12], 50 µM. In [4], the concentration in solution (solubility) came to 330 µM (≈ 138 µg/mL). The fraction unbound at 16 h, 10 µM in series [6] is 0.03. Besides, at DNA gyrase, the IC50 was found to be 370 nM.
For `Cc1noc2c(F)c3c(cc12)CC1(C(=O)NC(=O)NC1=O)C1C(C)OC(C)CN31` (racemic), the MIC in the series with Staphylococcus aureus [1] turned out to be 2.8 µM (≈ 1.13 µg/mL); with Escherichia coli [2], 0.3 µM (≈ 0.121 µg/mL); in the series on Streptococcus pneumoniae, 21 µM (≈ 8.45 µg/mL); with Escherichia coli [3], 100 µM (≈ 40.2 µg/mL); in the series with Staphylococcus aureus [5], 2.5 µM (≈ 1.01 µg/mL); against Haemophilus influenzae, 2.5 µM (≈ 1.01 µg/mL). The solubility in [4] is over 1000 µM. Further, in series [6], the fraction unbound at 16 h, 10 µM was 0.063. The compound also came in with an IC50 against DNA gyrase of 380 nM.
Regarding `CC(=O)NC[C@H]1CN(c2ccc(N3CCOCC3)c(F)c2)C(=O)O1` [LINEZOLID], the MIC is 3.1 µM (≈ 1.05 µg/mL) against Streptococcus pyogenes; 6.2 µM (≈ 2.09 µg/mL) against Staphylococcus aureus [1]; 20 µM (≈ 6.75 µg/mL) with Escherichia coli [2]; 3.1 µM (≈ 1.05 µg/mL) in the series with Streptococcus pneumoniae; over 200 µM against Escherichia coli [3]; 6.2 µM (≈ 2.09 µg/mL) against Staphylococcus aureus [5]. For the same compound, the MIC with Haemophilus influenzae stood at 23 µM (≈ 7.76 µg/mL); with Staphylococcus aureus [12], 12 µM. This compound also registered a fraction unbound at 16 h, 10 µM in series [6] of 0.71. This compound also returned an IC50 against DNA gyrase of over 32000 nM.
For `C[C@@H]1CN2c3c(cc4c(N)noc4c3F)CC3(C(=O)NC(=O)NC3=O)[C@H]2[C@H](C)O1`, the MIC in the series with Streptococcus pyogenes is 3.1 µM (≈ 1.25 µg/mL); in the series on Staphylococcus aureus [1], 25 µM (≈ 10.1 µg/mL); in the series with Escherichia coli [2], at most 0.2 µM; against Streptococcus pneumoniae, 6.2 µM (≈ 2.5 µg/mL); with Escherichia coli [3], 100 µM (≈ 40.3 µg/mL); in the series with Staphylococcus aureus [5] it was 50 µM (≈ 20.2 µg/mL). This compound also yielded an MIC in the series on Haemophilus influenzae of 1.6 µM (≈ 0.645 µg/mL). In [4], this compound came in with a solubility of 330 µM (≈ 133 µg/mL). Moreover, in series [6], the fraction unbound at 16 h, 10 µM came to 0.13. Also, the IC50 on DNA gyrase amounted to 260 nM.
On to `C[C@@H]1CN2c3c(cc4c(Cl)noc4c3F)CC3(C(=O)NC(=O)NC3=O)[C@H]2[C@H](C)O1`, for which the MIC in the series on Streptococcus pyogenes stood at 6.2 µM (≈ 2.62 µg/mL); in the series with Staphylococcus aureus [1], 0.39 µM (≈ 0.165 µg/mL); with Escherichia coli [2] it was 6.2 µM (≈ 2.62 µg/mL); against Streptococcus pneumoniae, 12 µM (≈ 5.07 µg/mL); in the series with Escherichia coli [3], 25 µM (≈ 10.6 µg/mL); with Staphylococcus aureus [5], 0.78 µM (≈ 0.33 µg/mL). Also, the MIC in the series with Haemophilus influenzae was 25 µM (≈ 10.6 µg/mL); in the series on Staphylococcus aureus [12], 12 µM. Also, the solubility in series [4] was over 1000 µM. Moreover, the fraction unbound at 16 h, 10 µM in series [6] was under 0.01. For the same compound, the IC50 against DNA gyrase was 210 nM.
